Molecules are shown by their SMILES. Activity calls are given as the source filed them. The rule behind the calls is not given here.

These results are taken from ChEMBL document CHEMBL1158464, “Structure-activity relationships and cancer-cell selective toxicity of novel inhibitors of glioma-associated oncogene homologue 1 (Gli1) mediated transcription” (J Med Chem, 2009).

Series [1] concerns the target T1, Zinc finger protein GLI1 (Homo sapiens) (UniProt P08151).
T1 sequence (whole entry): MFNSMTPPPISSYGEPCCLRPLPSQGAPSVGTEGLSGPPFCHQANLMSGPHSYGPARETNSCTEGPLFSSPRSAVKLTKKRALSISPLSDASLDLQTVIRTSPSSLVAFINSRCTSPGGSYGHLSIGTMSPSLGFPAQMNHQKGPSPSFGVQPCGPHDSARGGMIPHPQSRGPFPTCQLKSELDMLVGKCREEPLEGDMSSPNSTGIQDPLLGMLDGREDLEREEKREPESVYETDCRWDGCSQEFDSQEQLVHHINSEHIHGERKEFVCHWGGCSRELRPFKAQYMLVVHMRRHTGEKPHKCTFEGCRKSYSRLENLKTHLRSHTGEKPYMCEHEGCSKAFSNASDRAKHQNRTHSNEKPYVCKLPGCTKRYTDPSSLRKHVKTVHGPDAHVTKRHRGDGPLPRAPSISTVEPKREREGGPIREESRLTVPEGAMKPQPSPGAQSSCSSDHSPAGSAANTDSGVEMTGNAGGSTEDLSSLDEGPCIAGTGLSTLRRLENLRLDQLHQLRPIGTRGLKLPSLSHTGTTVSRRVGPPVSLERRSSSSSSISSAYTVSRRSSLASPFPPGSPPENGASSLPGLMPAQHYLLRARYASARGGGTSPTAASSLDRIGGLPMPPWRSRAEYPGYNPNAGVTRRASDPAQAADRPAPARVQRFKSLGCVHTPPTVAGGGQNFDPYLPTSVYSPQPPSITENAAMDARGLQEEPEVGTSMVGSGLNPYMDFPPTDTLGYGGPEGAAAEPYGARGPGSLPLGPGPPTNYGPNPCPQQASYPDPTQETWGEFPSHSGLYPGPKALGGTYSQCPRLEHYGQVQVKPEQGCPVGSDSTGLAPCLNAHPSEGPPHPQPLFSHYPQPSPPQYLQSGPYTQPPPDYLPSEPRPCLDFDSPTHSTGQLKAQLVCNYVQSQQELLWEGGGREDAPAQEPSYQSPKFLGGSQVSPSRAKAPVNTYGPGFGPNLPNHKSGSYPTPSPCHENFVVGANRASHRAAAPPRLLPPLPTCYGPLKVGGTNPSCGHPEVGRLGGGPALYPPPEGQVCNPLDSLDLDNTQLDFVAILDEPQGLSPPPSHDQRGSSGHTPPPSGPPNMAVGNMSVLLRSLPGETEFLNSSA
Put plainly: Inhibition of exogenously transfected human Gli1-mediated transcriptional activity in mouse C3H10T1/2 cells at 20 uM after 24 hrs by luciferase reporter gene assay. In kind it is cell-based. Conditions: C3H 10T1/2. Put shortly: (§1)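 They were replated 18 h later, given compound or DMSO 6 h after plating, and exposed for 24 h at 37 °C, 5% CO2. Lysate was read by dual luciferase as firefly/Renilla, triplicate, DMSO = 0%. IC50 came from curve fitting.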
A general note: In a reporter assay the amount or activity of a reporter protein is the signal.

For series [2], the target named is T1, Zinc finger protein GLI1 (Homo sapiens). Put plainly: Inhibition of exogenously transfected human Gli1-mediated transcriptional activity in mouse C3H10T1/2 cells at 40 uM after 24 hrs by luciferase reporter gene assay. Conditions: C3H 10T1/2. The format is cell-based. In short, it runs like this:
as §1

The next series concerns SJRH30. In words: Cytotoxicity against human Rh30 cells at 40 uM/well after 68 hrs by alamar blue assay. In kind it is functional, cell-based. Put shortly: (§2)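 Cells plated in appropriate medium 24 h before compound. A 10 mM DMSO stock was diluted in EMEM to 160 µM (4×) and added in triplicate to a final 40 µM. Incubated 68 h at 37 °C, then Alamar Blue for 4 h at 37 °C. Fluorescence read at ex 510/em 590 nm. Viability taken relative to DMSO control wells.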
Background: Alamar Blue is a resazurin reagent that responds to reducing activity.

Another series deals with MDA-MB-231. In words: Cytotoxicity against human MDA-MB-231 cells at 40 uM/well after 68 hrs by alamar blue assay. The format is functional, cell-based. In short, it runs like this: as §2
For another series, the system named is Daoy. In words: Cytotoxicity against human DaOY cells at 40 uM/well after 68 hrs by alamar blue assay. The format is functional, cell-based. In short, it runs like this: as §2
Another series has as its system DU-145. In words: Cytotoxicity against human DU145 cells at 40 uM/well after 68 hrs by alamar blue assay. The format is functional, cell-based. In short, it runs like this:
as §2

The next series concerns Raji. In words: Cytotoxicity against human Raji cells at 40 uM/well after 68 hrs by alamar blue assay. In kind it is functional, cell-based. In short, it runs like this:
as §2

The subject of a further series is HepG2. Put plainly: Cytotoxicity against human HepG2 cells at 40 uM/well after 68 hrs by alamar blue assay. In kind it is functional, cell-based. In short, it runs like this:
as §2

A further series has as its system LN-229. Put plainly: Cytotoxicity against human LN229 cells at 40 uM/well after 68 hrs by alamar blue assay. The format is functional, cell-based. Put shortly: as §2
The next series deals with BJ. In words: Cytotoxicity against human TERT-immortalized human BJ cells at 40 uM/well after 68 hrs by alamar blue assay. In kind it is cell-based. In short, it runs like this:
as §2

For `COCCN(CCc1ccc(O)cc1)C(=O)[C@@H](C)c1cccc(C(=O)c2ccccc2)c1`, the inhibition entry in series [1] and in [2] was “Active” in each case. Also, the result with SJRH30, in the series with MDA-MB-231, in the series with Daoy, in the series with DU-145 and in the series on Raji was Active. The result in the series with HepG2 and in the series on LN-229 was inactive. In addition, in the series on BJ, the Activity result was “Non-toxic”.

Regarding `C[C@H](C(=O)NCCc1ccccc1)c1cccc(C(=O)c2ccccc2)c1`, the inhibition entry in series [1] and in [2] was “Active” throughout. For the same compound, the outcome in the series with SJRH30, in the series on MDA-MB-231, in the series with Daoy, with DU-145 and in the series with Raji was Active. In addition, the result in the series on HepG2 and with LN-229 was inactive. In the series on BJ, the Activity result is on record as “Non-toxic”.

For `O=C(Cc1ccccc1Oc1ccccc1)NCCc1ccc(O)cc1`, the result in the series on SJRH30, with MDA-MB-231, in the series with Daoy, with DU-145 and in the series on Raji was Active. Also, the outcome with HepG2 and with LN-229 was inactive. In addition, the Activity result in the series with BJ was “Non-toxic”.

In the case of `C[C@H](C(=O)NCCc1ccc(O)cc1)c1cccc(C(O)c2ccccc2)c1` (stereo partly specified), the outcome in the series with SJRH30, in the series on MDA-MB-231, in the series with Daoy, in the series on DU-145 and in the series on Raji was Active. For the same compound, the result with HepG2 and in the series on LN-229 was inactive. Also, the Activity entry in the series on BJ is “Non-toxic”.

With `COc1ccc(CCNC(=O)[C@@H](C)c2cccc(C(=O)c3ccccc3)c2)cc1`, the inhibition entry in series [1] and in series [2] was “Active” each time. In addition, the outcome in the series on SJRH30, with MDA-MB-231, in the series on Daoy, with DU-145 and with Raji was Active. The result with HepG2 and in the series with LN-229 was inactive. Also, the Activity result with BJ is listed as “Non-toxic”.

For `COc1ccc(COC[C@@H](C)c2cccc(C(=O)c3ccccc3)c2)cc1`, the inhibition entry in [1] and in series [2] was “inactive” throughout. For the same compound, the outcome with SJRH30, in the series on MDA-MB-231, with Daoy, with DU-145 and in the series on Raji was Active. For the same compound, the outcome in the series on HepG2 and in the series with LN-229 was inactive. In addition, the Activity entry with BJ is on record as “Non-toxic”.

For `C[C@H](COC(=O)Nc1ccc(O)cc1)c1cccc(C(=O)c2ccccc2)c1`, the inhibition entry in [1] and in series [2] was “Active” each time. The result with SJRH30, in the series with MDA-MB-231, in the series with Daoy, with DU-145 and in the series on Raji was Active. In addition, the outcome in the series with HepG2 and in the series on LN-229 was inactive. For the same compound, the Activity result in the series on BJ is reported as “Non-toxic”.

On to `COc1ccc2cc([C@H](C)C(=O)NCCc3ccc(O)cc3)ccc2c1`, for which the inhibition result in [1] and in series [2] was “Active” throughout. Also, the result in the series with SJRH30, in the series on MDA-MB-231, in the series with Daoy, with DU-145 and in the series on Raji was Active. Moreover, the result in the series with HepG2 and in the series on LN-229 was inactive. Also, the Activity result in the series with BJ is reported as “Non-toxic”.

Consider `C[C@H](C(=O)NCCc1ccccc1O)c1cccc(C(=O)c2ccccc2)c1`, for which, in series [1], the inhibition entry is “Active”. Further, the outcome with SJRH30, with MDA-MB-231, in the series on Daoy, in the series on DU-145 and with Raji was Active. In addition, the result with HepG2 and with LN-229 was inactive. The Activity entry in the series on BJ is recorded as “Non-toxic”.

For `CC(C)Cc1ccc(C(C)C(=O)NCCc2ccc(O)cc2)cc1` (stereo unspecified), the outcome in the series on SJRH30, in the series with MDA-MB-231, in the series with Daoy, in the series with DU-145 and in the series with Raji was Active. Further, the outcome with HepG2 and in the series with LN-229 was inactive. For the same compound, the Activity result with BJ was “Non-toxic”.

Take `CC(C(=O)NCCc1ccc(O)cc1)c1cccc(C(=O)c2ccccc2)c1` (racemic): the outcome with SJRH30, in the series with MDA-MB-231, with Daoy, in the series on DU-145 and in the series with Raji was Active. Besides, the outcome with HepG2 and in the series on LN-229 was inactive. The Activity result in the series on BJ is on record as “Non-toxic”.

For `O=C(Cc1cccc(Oc2ccccc2)c1)NCCc1ccc(O)cc1`, the outcome in the series with SJRH30, in the series with MDA-MB-231, in the series on Daoy, in the series on DU-145 and in the series on Raji was Active. Further, the outcome in the series on HepG2 and with LN-229 was inactive. In addition, the Activity result with BJ is recorded as “Non-toxic”.

`COc1ccc2cc([C@@H](C)C(=O)NCCc3ccc(O)cc3)ccc2c1`: the result in the series on SJRH30, with MDA-MB-231, with Daoy, with DU-145 and in the series with Raji was Active. Moreover, the result in the series on HepG2 and in the series on LN-229 was inactive. Besides, the Activity result with BJ is given as “Non-toxic”.

Regarding `COc1ccc2[nH]cc(CC(=O)NCCc3ccc(O)cc3)c2c1`, the result in the series on SJRH30, in the series on MDA-MB-231, in the series with Daoy, in the series with DU-145 and with Raji was Active. Also, the outcome in the series on HepG2 and with LN-229 was inactive. Further, in the series with BJ, the Activity result is on record as “Non-toxic”.

For the compound `O=C(Cc1ccc(Oc2ccccc2)cc1)NCCc1ccc(O)cc1`, the outcome in the series with SJRH30, in the series with MDA-MB-231, in the series with Daoy, in the series on DU-145 and in the series on Raji was Active. For the same compound, the outcome in the series on HepG2 and in the series with LN-229 was inactive. Moreover, the Activity entry with BJ is “Non-toxic”.

In the case of `C[C@H](C(=O)NCCc1ccc(O)cc1)c1cccc(Cc2ccccc2)c1`, the result in the series on SJRH30, in the series with MDA-MB-231, in the series on Daoy, in the series with DU-145 and in the series with Raji was Active. The outcome in the series with HepG2 and in the series with LN-229 was inactive. Moreover, the Activity result in the series on BJ is recorded as “Non-toxic”.
